Source: ChEMBL document CHEMBL5712079, “The H3K27me3-demethylase KDM6A is suppressed in breast cancer stem-like cells, and enables the resolution of bivalency during the mesenchymal-epithelial transition” (Oncotarget, 2017)
Calls of active or inactive are those of the source. No cut-off for these calls is given here.

Key:
Format in all cases: cell-based
[1] = target: Lysine-specific demethylase 6A (Homo sapiens) (UniProt O15550); assay: Inhibition of KDM6A in human MCF-10A cell assessed as MAP3K9 gene expression at 50 nM by qRT-PCR analysis
Lysine-specific demethylase 6A (Homo sapiens), sequence (O15550 whole entry): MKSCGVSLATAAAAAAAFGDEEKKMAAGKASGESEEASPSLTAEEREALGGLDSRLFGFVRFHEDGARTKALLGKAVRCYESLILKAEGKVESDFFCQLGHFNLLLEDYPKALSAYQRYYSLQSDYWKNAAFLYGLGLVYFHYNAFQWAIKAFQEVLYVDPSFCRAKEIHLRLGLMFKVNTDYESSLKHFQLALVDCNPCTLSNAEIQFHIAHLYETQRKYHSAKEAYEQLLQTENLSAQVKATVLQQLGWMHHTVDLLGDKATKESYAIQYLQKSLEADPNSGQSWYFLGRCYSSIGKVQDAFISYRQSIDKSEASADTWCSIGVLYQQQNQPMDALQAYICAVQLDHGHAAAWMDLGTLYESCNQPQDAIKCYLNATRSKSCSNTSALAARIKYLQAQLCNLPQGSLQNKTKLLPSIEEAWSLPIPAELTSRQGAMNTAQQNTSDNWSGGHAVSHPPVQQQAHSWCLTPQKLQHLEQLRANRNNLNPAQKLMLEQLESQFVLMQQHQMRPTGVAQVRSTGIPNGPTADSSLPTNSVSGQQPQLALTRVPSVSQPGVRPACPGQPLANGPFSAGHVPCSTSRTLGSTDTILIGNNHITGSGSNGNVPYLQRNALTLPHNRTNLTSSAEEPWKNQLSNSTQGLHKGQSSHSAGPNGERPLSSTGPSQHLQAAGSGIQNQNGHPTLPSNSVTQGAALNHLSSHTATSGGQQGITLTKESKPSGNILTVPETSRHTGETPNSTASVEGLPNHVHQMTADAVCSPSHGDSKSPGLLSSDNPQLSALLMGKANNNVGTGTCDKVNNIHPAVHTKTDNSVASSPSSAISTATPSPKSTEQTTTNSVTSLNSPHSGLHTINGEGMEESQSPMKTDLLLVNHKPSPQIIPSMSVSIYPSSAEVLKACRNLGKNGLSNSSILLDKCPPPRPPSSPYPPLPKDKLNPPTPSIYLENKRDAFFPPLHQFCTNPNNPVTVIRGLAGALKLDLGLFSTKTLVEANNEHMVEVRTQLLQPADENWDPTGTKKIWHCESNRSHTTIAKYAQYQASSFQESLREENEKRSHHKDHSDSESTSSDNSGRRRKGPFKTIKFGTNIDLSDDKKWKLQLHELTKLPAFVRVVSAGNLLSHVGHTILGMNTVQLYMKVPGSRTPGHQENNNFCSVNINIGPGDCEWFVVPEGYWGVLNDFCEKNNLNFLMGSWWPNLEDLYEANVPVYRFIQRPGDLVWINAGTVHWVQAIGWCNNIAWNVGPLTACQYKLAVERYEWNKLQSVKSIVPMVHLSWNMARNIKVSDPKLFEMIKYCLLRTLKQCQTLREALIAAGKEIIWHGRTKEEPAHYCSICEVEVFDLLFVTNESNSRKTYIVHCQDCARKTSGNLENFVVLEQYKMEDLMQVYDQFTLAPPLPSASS
Method in brief: (§1)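 MCF10A monolayers were exposed to TGFB at 2.5 ng/ml for 6 days to induce EMT, then cultured without TGFB for 10 days (MET) with compound at 50 nM or DMSO vehicle. Vehicle-only and TGFB-only arms served as references. RNA was analysed by qRT-PCR, normalised to GAPDH by 2^-ΔΔCt, and run in triplicate (mean ± SD). Significance was by unpaired t-tests with Holm-Sidak correction.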

[2] = target: Lysine-specific demethylase 6A (Homo sapiens) (UniProt O15550); assay: Inhibition of KDM6A in human MCF-10A cell assessed as H2AFY2 gene expression at 50 nM by qRT-PCR analysis; method in brief: as §1
[3] = target: Lysine-specific demethylase 6A (Homo sapiens) (UniProt O15550); assay: Inhibition of KDM6A in human MCF-10A cell assessed as FAM117A gene expression at 50 nM by qRT-PCR analysis; method in brief: as §1
[4] = target: Lysine-specific demethylase 6A (Homo sapiens) (UniProt O15550); assay: Inhibition of KDM6A in human MCF-10A cell assessed as ILKAP gene expression at 50 nM by qRT-PCR analysis; method in brief: as §1
[5] = target: Lysine-specific demethylase 6A (Homo sapiens) (UniProt O15550); assay: Inhibition of KDM6A in human MCF-10A cell assessed as C60ORF14 gene expression at 50 nM by qRT-PCR analysis; method in brief: as §1
[6] = target: Lysine-specific demethylase 6A (Homo sapiens) (UniProt O15550); assay: Inhibition of KDM6A in human MCF-10A cell assessed as CCNA1 gene expression at 50 nM by qRT-PCR analysis; method in brief: as §1
[7] = target: Lysine-specific demethylase 6A (Homo sapiens) (UniProt O15550); assay: Inhibition of KDM6A in human MCF-10A cell assessed as CBX4 gene expression at 50 nM by qRT-PCR analysis; method in brief: as §1
[8] = target: Lysine-specific demethylase 6A (Homo sapiens) (UniProt O15550); assay: Inhibition of KDM6A in human MCF-10A cell assessed as FAM60A gene expression at 50 nM by qRT-PCR analysis; method in brief: as §1
[9] = target: Lysine-specific demethylase 6A (Homo sapiens) (UniProt O15550); assay: Inhibition of KDM6A in human MCF-10A cell assessed as vimentin expression at 50 nM by immunostaining analysis
Method in brief: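 MCF10A cells received TGFB (2.5 ng/ml; vehicle was 4 mM HCl with 0.1% BSA) to induce EMT, then TGFB was withdrawn in the presence of compound (50 nM) or DMSO. Cells were fixed and immunostained for vimentin and imaged by inverted fluorescence microscopy.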

[10] = target: Lysine-specific demethylase 6A (Homo sapiens) (UniProt O15550); assay: Inhibition of KDM6A in human MCF-10A cell assessed as MED30 gene expression at 50 nM by qRT-PCR analysis; method in brief: as §1
[11] = target: Lysine-specific demethylase 6A (Homo sapiens) (UniProt O15550); assay: Inhibition of KDM6A in human MCF-10A cell assessed as COBLL1 gene expression at 50 nM by qRT-PCR analysis; method in brief: as §1
[12] = target: Lysine-specific demethylase 6A (Homo sapiens) (UniProt O15550); assay: Inhibition of KDM6A in human MCF-10A cell assessed as PUS3 gene expression at 50 nM by qRT-PCR analysis; method in brief: as §1
[13] = target: Lysine-specific demethylase 6A (Homo sapiens) (UniProt O15550); assay: Inhibition of KDM6A in human MCF-10A cell assessed as ZNF232 gene expression at 50 nM by qRT-PCR analysis; method in brief: as §1
[14] = target: Lysine-specific demethylase 6A (Homo sapiens) (UniProt O15550); assay: Inhibition of KDM6A in human MCF-10A cell assessed as THOC6 gene expression at 50 nM by qRT-PCR analysis; method in brief: as §1
[15] = target: Lysine-specific demethylase 6A (Homo sapiens) (UniProt O15550); assay: Inhibition of KDM6A in human MCF-10A cell assessed as CDK4 gene expression at 50 nM by qRT-PCR analysis; method in brief: as §1
[16] = target: Lysine-specific demethylase 6A (Homo sapiens) (UniProt O15550); assay: Inhibition of KDM6A in human MCF-10A cell assessed as FZD8 gene expression at 50 nM by qRT-PCR analysis; method in brief: as §1
[17] = target: Lysine-specific demethylase 6A (Homo sapiens) (UniProt O15550); assay: Inhibition of KDM6A in human MCF-10A cell assessed as PKP2 gene expression at 50 nM by qRT-PCR analysis; method in brief: as §1
[18] = target: Lysine-specific demethylase 6A (Homo sapiens) (UniProt O15550); assay: Inhibition of KDM6A in human MCF-10A cell assessed as LRRC8D gene expression at 50 nM by qRT-PCR analysis; method in brief: as §1

inhibition [1]: Active
inhibition [2]: Active
inhibition [3]: Active
inhibition [4]: Active
inhibition [5]: Active
inhibition [6]: Active
inhibition [7]: Active
inhibition [8]: Active
inhibition [9]: Active
inhibition [10]: Active
inhibition [11]: Active
inhibition [12]: Active
inhibition [13]: Active
inhibition [14]: Active
inhibition [15]: Active
inhibition [16]: Active
inhibition [17]: Active
inhibition [18]: Active
Structure (SMILES): CCOC(=O)CCNc1cc(N2CCc3ccccc3CC2)nc(-c2ccccn2)n1
